Our source for the Ki values is PubChem BioAssay AID504906 (The Scripps Research Institute Molecular Screening Center, 2011).

pKi: −log10 of the molar value.

In this test the target is Nuclear receptor ROR-alpha (Homo sapiens) (UniProt P35398). Kind of test: direct binders of RORa ligand-binding domain, late-stage follow-up, orthogonal assay for RORA inverse agonist project, biochemical, [3H]25-hydroxycholesterol, radioligand competition, GST-RORa LBD (AID 504906). The settings on record: [3H]25-hydroxycholesterol displacement. Summed up: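 Material – purified GST-RORα ligand-binding domain (aa 304-556) · Reagent – 3 nM [3H]25-hydroxycholesterol · Medium – 50 mM HEPES buffer, pH 7.4, with 0.01% BSA · Signal – GF/B filter capture of bound radioligand · Read-out – Ki from nonlinear regression fit to mixed-inhibition model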
Nuclear receptor ROR-alpha (Homo sapiens), sequence (P35398 whole entry, looked up, the tested form may be a part): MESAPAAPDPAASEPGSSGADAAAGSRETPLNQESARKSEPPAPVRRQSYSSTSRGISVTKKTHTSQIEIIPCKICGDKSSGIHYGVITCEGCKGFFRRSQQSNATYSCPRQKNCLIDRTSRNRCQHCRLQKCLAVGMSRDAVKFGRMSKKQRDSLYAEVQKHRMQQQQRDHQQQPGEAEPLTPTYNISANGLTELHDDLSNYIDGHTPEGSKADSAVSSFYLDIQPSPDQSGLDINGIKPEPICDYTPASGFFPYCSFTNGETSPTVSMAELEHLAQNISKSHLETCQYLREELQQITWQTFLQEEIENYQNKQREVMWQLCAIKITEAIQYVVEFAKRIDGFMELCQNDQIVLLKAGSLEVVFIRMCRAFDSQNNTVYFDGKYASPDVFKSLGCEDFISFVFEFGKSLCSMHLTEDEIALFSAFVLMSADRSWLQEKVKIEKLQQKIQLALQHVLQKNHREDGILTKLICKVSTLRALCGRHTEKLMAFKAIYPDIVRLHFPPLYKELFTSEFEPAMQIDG

As to `O=S(=O)(Nc1ccc(C(O)(C(F)(F)F)C(F)(F)F)cc1)c1cccs1`, the pKi was 6.66.
